Screening results: PubChem BioAssay, Johns Hopkins Ion Channel Center
MrgX1 ag: agonists of human MrgX1 receptor, primary screen, HEK293 cells, Fluo-4 calcium flux; B-score at 10 µM; Fluo-4 calcium fluorescence, agonist mode; active compounds read high; Mas-related G-protein coupled receptor member X1 (Homo sapiens), Q96LB2; 0.44% of 310,000 active;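 active = calcium response B-score plate-corrected fluorescence ratio at least 3 library SD, with starting fluorescence B-score inside 5 SD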
Target sequence (Q96LB2 whole entry, looked up): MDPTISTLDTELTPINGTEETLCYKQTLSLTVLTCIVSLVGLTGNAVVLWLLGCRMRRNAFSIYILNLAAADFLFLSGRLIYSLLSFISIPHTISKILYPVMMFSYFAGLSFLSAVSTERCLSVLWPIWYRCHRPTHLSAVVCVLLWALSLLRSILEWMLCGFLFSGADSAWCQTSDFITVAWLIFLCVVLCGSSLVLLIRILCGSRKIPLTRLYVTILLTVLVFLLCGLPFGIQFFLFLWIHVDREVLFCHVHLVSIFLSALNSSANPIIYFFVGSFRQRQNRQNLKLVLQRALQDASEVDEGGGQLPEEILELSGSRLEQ
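times = overnight plating, then 30 min 37 °C plus 30 min room-temperature dye loading | assay system = stable human MrgX1 HEK293 cell line | input = fifteen thousand cells per well | signal = kinetic calcium dye fluorescence, Fluo-4 NW | dosing = compound delivered in addition one of three | read-out = B-scored fluorescence response ratio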
MrgX1 allo act: positive allosteric modulators of MrgX1, primary screen, HEK293 cells, Fluo-4 calcium flux. Mas-related G-protein coupled receptor member X1 (Homo sapiens), Q96LB2. FDSS; active compounds read high. B-score at 10 µM. 0.63% of 310,000 active. AID 588675, 2011;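 active = plate-corrected calcium response at least 3 library SD above typical, normal starting fluorescence, not activating the receptor alone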;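 also: compound read alongside a low EC10 to EC30 dose of BAM8-22 agonist; peak minus trough fluorescence over baseline measured at the second addition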
RGS4 act: RGS4 potentiators or activators, primary screen, cell-based, HEK293 M3R inducible RGS4, calcium flux; carbachol calcium flux Fluo4; active compounds read low; B-score at 10 µM; 0.92% of 310,000 active;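 active = B-score of the integrated calcium signal more than 4 SD below the library mean, with starting fluorescence not abnormally high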;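 also: negative B-score means reduced calcium response which marks RGS4 activation or potentiation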
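Assay system: HEK293 FlpIn-TREx cells, stable M3R, doxycycline-inducible RGS4 / Probe or stimulus: carbachol, ECmax concentration / Times: overnight RGS4 induction, 30 min dye load 37 °C, 20 min compound RT / Signal: kinetic calcium fluorescence imaging with Fluo4-AM dye, 2 µM / Measure: Agonist-evoked peak-minus-minimum fluorescence over baseline, integrated ratio, B score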
MrgX1 antagonist: antagonists of human MrgX1 receptor, primary screen, HEK293 cells, Fluo-4 calcium flux | B-score at 10 µM | Mas-related G-protein coupled receptor member X1 (Homo sapiens), Q96LB2 | BAM8-22 antagonism; active compounds read low | 1.3% of 310,000 active | AID 588676, 2011;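 active = calcium-response B-score plate-corrected more than 3 library SD below zero, starting fluorescence within 5 deviations, no agonist response on first addition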;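 also: peak minus trough fluorescence over baseline after final BAM8-22 challenge near maximal dose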
RGS4 inh: RGS4 inhibitors, primary screen, cell-based, HEK293 M3R inducible RGS4, calcium flux. 0.45% of 310,000 active. B-score at 10 µM. Fluo-4 calcium flux; active compounds read high; triggered by carbachol at its EC20. Regulator of G-protein signaling 4 (Homo sapiens), P49798. AID 463165, 2010;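 active = B-score, a plate-corrected calcium signal, over three deviations above library mean, with baseline fluorescence within five deviations of library mean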;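 also: RGS4 expression induced by doxycycline in cells with stable M3 receptor; B-score is computed from the integrated fluorescence ratio over baseline after carbachol; higher B-score means a larger calcium signal and so more RGS4 inhibition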
Target sequence (P49798 whole entry, looked up): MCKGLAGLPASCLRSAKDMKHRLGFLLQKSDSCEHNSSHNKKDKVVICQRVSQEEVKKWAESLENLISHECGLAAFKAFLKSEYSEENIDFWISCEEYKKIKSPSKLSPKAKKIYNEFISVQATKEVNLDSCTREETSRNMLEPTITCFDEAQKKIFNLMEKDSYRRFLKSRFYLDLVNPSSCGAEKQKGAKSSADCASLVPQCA
MrgX1 ant reconf: MrgX1 receptor antagonists, duplicate retest, confirmation, HEK293 cells, Fluo-4 calcium flux | shares compounds with MrgX1 antagonist | BAM8-22 calcium flux; active compounds read low | remaining BAM8-22 calcium response % of control (active compounds read low), % at 10 µM | 19% of 2,300 active | AID 602420, 2012;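 active = remaining agonist calcium response no higher than 100% minus 3 SD of agonist-only control wells, with starting fluorescence near control levels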;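 also: agonist BAM8-22 given at a near maximal EC90 to ECmax level; peak minus minimum fluorescence divided by baseline after agonist addition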
HEK293 Ca flux: nonspecific calcium signal in parental HEK293, confirmation, counter-screen for MrgX1 antagonist project, parental HEK293 cells, Fluo-4 calcium flux; shares compounds with MrgX1 antagonist; Fluo-4 calcium fluorescence, FDSS; fluorescence ratio F(max-min)/F0 at 10 µM; 2% of 4,000 active;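 active = duplicate-averaged calcium fluorescence ratio at least three times the standard deviation of buffer wells, a nonspecific response in parental cells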
HEK293 Ca counter: calcium response in parental HEK293 cells, primary screen, counter-screen for MrgX1 allosteric activator project, cell-based, Fluo-4 calcium flux, duplicate; 0.4% of 4,000 active; AID 624114, 2012; Fluo-4 fluorescence ratio; active compounds read high; fluorescence ratio F(max-min)/F0 at 10 µM; shares compounds with MrgX1 antagonist;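 active = calcium fluorescence ratio, averaged over duplicates, at least 3 SD of the buffer-well ratio, meaning a nonspecific response in receptor-free cells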;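 also: untransfected parental HEK293 lacking MrgX1 used as counterscreen for MrgX1 allosteric activators; fluorescence change taken during the second addition on a kinetic imager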
HEK293 Ca cntr2: calcium response in parental HEK293 cells, primary screen, counter-screen for MrgX1 agonist project, cell-based, Fluo-4 calcium flux, duplicate, agonist mode | shares compounds with MrgX1 antagonist | Fluo-4 calcium fluorescence (FDSS); active compounds read high | fluorescence ratio F(max-min)/F0 at 10 µM | 8.7% of 4,000 active | AID 624115, 2012;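 active = calcium fluorescence ratio at least three times the spread of buffer wells, meaning a non-specific response in parental cells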
The depositor's hits bear a star; i = inactive; · = no result given; ! = not confirmed by another sample. The list is not random: actives were taken first. Their share in the collection is about 3.5%.

SMILES	MrgX1 ag	MrgX1 allo act	RGS4 act	MrgX1 antagonist	RGS4 inh	MrgX1 ant reconf	HEK293 Ca flux	HEK293 Ca counter	HEK293 Ca cntr2
ClCCN1CCN(c2ccnc3cc(Cl)ccc23)CC1	i	i	i	-17*	i	12%*	i	i	i
O=C(O)c1ccc(-[n+]2c(-c3ccccc3)cc(-c3ccccc3)cc2-c2ccccc2)cc1	i	i	i	i	i	·	·	·	·
Cn1c(O)c(/C=N/c2ccccn2)c(=O)n(C)c1=O	i	i	i	i	i	·	·	·	·
O=C(C(=O)N1CCOCC1)c1cn(Cc2ccccc2F)c2ccccc12	i	i	i	i	i	·	·	·	·
C=CCn1c(O)c(C(C)=NCc2ccc3c(c2)OCO3)c(=O)[nH]c1=O	i	i	i	-4.7*	i	i	i	i	i
COc1ccccc1CNCCc1ccc(F)cc1	i	i	i	i	i	·	·	·	·
COc1ccc(C2C(C(=O)N3CCC4(CC3)OCCO4)CC(=O)N2c2ccc(OC)cc2)cc1 (stereo not given)	i	i	·	i	·	·	·	·	·
CCC[N+]12CCC(CC1)C(C(O)(c1ccccc1)c1ccccc1)C2 (stereo not given)	i	i	i	i	i	·	·	·	·
COc1cc(N2C(=O)CC(=O)NC2=O)cc(OC)c1OC	i	i	i	-5.1*	i	82%*	i	i	i
COC(=O)C1=C(c2ccc(S(C)(=O)=O)cc2)C[C@@H]2CC[C@H]1N2C(=O)NCCO	i	i	i	i	i	·	·	·	·
CCOC(=O)C(O)(c1ccc(NC(=S)NC(=O)c2ccc(Cl)cc2Cl)c(C)c1)C(F)(F)F (stereo not given)	i	i	i	-4.7*	i	i	i	i	i
CC(C)(C)c1ccc(O)c(CN2CCN(c3ccccc3)CC2)c1	i	i	i	-9.3*	i	i	i	i	i
Cc1sc2ncnc(N3CCC(C(=O)Nc4ccc(C#N)c(Cl)c4)CC3)c2c1C	i	i	i	-5.8*	i	i	i	i	i
CCCCCCN1CCN(c2ccc(Cl)cc2)CC1	i	i	i	i	i	·	·	·	·
CNC(=O)O/N=C/c1nn(C(=O)C(C)(C)C)cc1Br	i	i	i	i	i	·	·	·	·
Nc1ccc([As](=O)(O)O)cc1	i	i	i	-6*	i	i	i	i	i
CCCN1CCC[C@@H](c2cccc(O)c2)C1	i	i	·	-5.6*	·	80%*	i	i	i
COc1ccc(C(=O)c2nc3ccccc3n2C(C)C)cc1OC	i	i	i	i	i	·	·	·	·
COc1ccccc1-n1c(-c2ccoc2)nc2ccccc2c1=O	i	i	i	-4.7*	i	i	i	i	i
O=C(NC1CC2CCCC(C1)N2)c1ccccc1 (stereo not given)	i	i	i	i	i	·	·	·	·
N=C1C(c2ccccc2)=C(O)CN1Cc1ccco1	i	i	i	-5.7*	i	i	i	i	i
O=C(COc1ccc(Cl)cc1)N(c1ccccc1Cl)C1CN2CCC1CC2 (stereo not given)	i	i	i	i	i	·	·	·	·
Nc1cc(Cl)c2nonc2c1[N+](=O)[O-]	i	i	·	i	·	·	·	·	·
NC(CC(=O)O)C1CCCCC1 (stereo not given)	i	i	i	-7*	i	i	i	i	i
ClC1C(Cl)C(Cl)C(Cl)C(Cl)C1Cl (stereo not given)	i	i	·	-6.9*!	·	i	i	i	i
